Screening results: PubChem BioAssay, Sanford-Burnham Center for Chemical Genomics
APJ ag – APJ receptor agonism; P35414; CHO-K1 APJ PathHunter beta-arrestin, luminescence; 0% DMSO wells, 100% apelin; activation, % at 20 µM; 330,000 tested, 0.11% active;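 active means activation more than six SD over the plate average, tested at 20 µM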
Target sequence (P35414 whole entry, looked up): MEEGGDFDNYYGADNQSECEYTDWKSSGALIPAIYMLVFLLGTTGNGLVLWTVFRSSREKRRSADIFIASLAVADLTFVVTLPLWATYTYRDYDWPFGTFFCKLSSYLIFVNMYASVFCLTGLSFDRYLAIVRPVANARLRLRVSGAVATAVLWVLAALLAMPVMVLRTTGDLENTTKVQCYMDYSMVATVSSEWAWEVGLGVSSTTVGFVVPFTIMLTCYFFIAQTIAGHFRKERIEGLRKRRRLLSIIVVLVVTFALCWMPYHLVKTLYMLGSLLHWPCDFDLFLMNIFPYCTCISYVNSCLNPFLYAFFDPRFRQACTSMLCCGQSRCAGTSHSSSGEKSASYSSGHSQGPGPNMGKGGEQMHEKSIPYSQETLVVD
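Assay system: engineered CHO-K1 APJ arrestin reporter cells; Amount: 1000 CHO-K1 reporter cells seeded per well; Dosing: one dose, 20 µM compound, 1% DMSO; Times: compound stimulation 90 min at 25 °C, detection 60 min; Measured by: luminescent beta-gal fragment complementation, chemiluminescent substrate; Read-out: APJ–arrestin association signal; Controls: DMSO vs Apelin-13 10 nM.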
EBI2 block – EBI2 (human) antagonism; AID 651636; EBI2 beta-arrestin recruitment, luminescence, 7a,25-OHC stimulated; P32249; 360,000 tested, 0.81% active; inhibition, % at 5 µM; in the data active means inhibition above about 38%;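 further: enzyme fragment complementation signal reports receptor beta-arrestin coupling in cells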
CXCR6 inh – inhibitors of human CXCR6 receptor; O00574; CHO-K1 PathHunter CXCR6 beta-arrestin, luminescence; inhibition, % at 20 µM; 360,000 tested, 0.36% active; in the data active means inhibition above about 34%, passing the limit was not always enough;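 further: antagonist mode with CXCL16 agonist at 10 nM final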
APJ antag – blocks the human apelin receptor APJ. 330,000 tested, 0.32% active. CHO-K1 APJ beta-arrestin complementation, luminescence. P35414. inhibition, % at 20 µM;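 active means inhibition above about 40% at 20 µM, limit read from the data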;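 further: cells challenged with 10 nM apelin-13 agonist together with compound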
CCR6 antagonist – CCR6 (human) receptor antagonism | P51684 | CHO-K1 CCR6 PathHunter beta-arrestin, luminescence, CCL20-stimulated | inhibition, % at 20 µM | 340,000 tested, 0.49% active;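 active means compounds whose inhibition of the agonist-driven luminescence signal at 20 µM reaches about 50%, limit read from the data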;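 further: cells stimulated with CCL20 at 14 nM final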
EBI2 conf – confirmation of human EBI2 receptor antagonists. shares compounds with EBI2 block. 2,400 tested, 29% active. AID 651997. inhibition, % at 5 µM. EBI2 beta-arrestin luminescence, 7a,25-OHC antagonism;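 active means inhibition of at least 50%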
EBI2 agonist – EBI2 agonism counter-screen | shares compounds with EBI2 block | AID 652000 | activation, % at 5 µM | 2,400 tested, under 10 active | EBI2-expressing cells, agonist mode, luminescence, 60 min; 0% vehicle, 100% 7α,25-dihydroxycholesterol control;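 active means activation of at least 50%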
bGal counter – beta-galactosidase inhibition counter-screen; shares compounds with EBI2 block; purified beta-galactosidase, luminescent Galacton Star, 15 min; inhibition, % at 5 µM; 2,400 tested, 1% active; AID 652176;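 active means replicate-average signal at least 3 plate SD below neutral wells, shown as high inhibition, flagging enzyme-inhibiting false positives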;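 further: higher means stronger loss of beta-gal luminescence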
Of the large screens only hits and unclear results are named; the others gave an inactive call (follow-up assays come after a bar, where shown). A selection: hits, their analogues and other compounds. The true share with any hit is near 1.5%.

COc1ccc(-c2csc(N(CC(C)C)C(=O)c3ccco3)n2)cc1	EBI2 block 44.4 | EBI2 conf inactive | EBI2 agonist inactive | bGal counter inactive
Cc1ccc(Cl)cc1N1CCN(C(=O)c2cc3c(=O)[nH]c4ccccc4c3n2C)CC1	EBI2 block 73 | EBI2 conf 63 | EBI2 agonist inactive | bGal counter inactive
Cc1ccc(CNC(=O)c2ccc(N3CCC4(CC3)CC(c3ccccc3)=NO4)c(N)c2)cc1	EBI2 block 45.3 | EBI2 conf inactive | EBI2 agonist inactive | bGal counter inactive
CCOC(=O)c1c(NC(=S)NC(=O)c2cnn(CC)c2)sc2c1CCC(C)C2 (stereo not given)	EBI2 block 46 | EBI2 conf inactive | EBI2 agonist inactive | bGal counter inactive
CC(C)(C)c1ccc(Oc2ncccc2NC(=O)c2cccs2)cc1	none
CC(C)(C)SCCNC(=O)COc1ccc(Cl)cc1	none
CCc1ccc(S(=O)(=O)/N=C2\C=C(Nc3cccc(C(=O)O)c3)C(=O)c3ccccc32)cc1	none
N#Cc1ccc(Nc2nc(-c3ccccc3)cs2)cc1	none (no result: APJ ag, APJ antag, CCR6 antagonist)
CC1CCN(C(=O)CSc2nnc(Cc3cccn3C)n2CCc2ccccc2)CC1	EBI2 block 47 | EBI2 conf inactive | EBI2 agonist inactive | bGal counter inactive
O=C(Nc1ccccc1N1CCCC1)C1CCN(C(=O)c2ccc(Cl)cc2)CC1	none
C[C@H]1CN([C@@H](C)CO)S(=O)(=O)c2ccc(Br)cc2O[C@H]1CN(C)C(=O)Cc1ccccc1	none (no result: APJ ag, APJ antag, CCR6 antagonist)
O=c1[nH]c(=O)n(C(c2ccccc2)(c2ccccc2)c2ccccc2)cc1N(CCO)CCO	none (no result: APJ ag, APJ antag)
O=C(NCc1ccncc1)C1CCN(S(=O)(=O)c2ccc(F)cc2)CC1	none
O=C(/C=C/c1cccs1)N1CCN(c2ccccc2F)CC1	EBI2 block 50 | EBI2 conf 52 | EBI2 agonist inactive | bGal counter inactive
CC1CC(C)CN(c2ccc([N+](=O)[O-])cc2-c2nn[nH]n2)C1 (stereo not given)	EBI2 block 73.8 | EBI2 conf 51.0 | EBI2 agonist inactive | bGal counter inactive
Cn1c(=Nc2ccc(N3CCOCC3)cc2)ccc2ccccc21	none
CCCS(=O)(=O)c1ncc(Cl)c(C(=O)Nc2ccc(S(=O)(=O)Nc3ncccn3)cc2)n1	none
Cc1ccc(C)c(S(=O)(=O)N2CCN(C(=O)CSc3ccccc3)CC2)c1	EBI2 block 57 | EBI2 conf 62 | EBI2 agonist inactive | bGal counter inactive
COc1cccc(Nc2nc(C(N)c3ccccc3)cs2)n1 (stereo not given)	none (no result: APJ ag, APJ antag, CCR6 antagonist)
O=C(/C=C/c1ccccc1)N1CCN(c2c(Cl)cccc2[N+](=O)[O-])CC1	EBI2 block 95 | EBI2 conf 91 | EBI2 agonist inactive | bGal counter inactive
O=C(NNC(=S)Nc1ccc(Br)cc1)c1ccc(N2CCOCC2)c([N+](=O)[O-])c1	none
c1ccc(CCNc2ncnc3scc(C4COc5ccccc5O4)c23)cc1 (stereo not given)	EBI2 block 86.8 | EBI2 conf 55.3 | EBI2 agonist inactive | bGal counter inactive
Cc1ccc(S(=O)(=O)N2CCN(C(=O)CCOc3ccccc3C)CC2)cc1C	EBI2 block 48 | EBI2 conf inactive | EBI2 agonist inactive | bGal counter inactive
COc1ccc(CC(=O)N2CCN(c3ccccn3)CC2)cc1	none
CCOC(=O)c1c(Nc2ccccc2)sc(/C=C2\C=Nc3ccccc32)c1O	EBI2 block 52.9 | EBI2 conf inactive | EBI2 agonist inactive | bGal counter inactive
CC(C)N1CCCC(C)(C(=O)Nc2cccc(Oc3ccccc3)c2)C1 (stereo not given)	none (no result: APJ ag, APJ antag, CCR6 antagonist)
COc1ccc(OCC(O)CN2CCN(c3ccc(Cl)cc3)CC2)cc1 (stereo not given)	EBI2 block 47 | EBI2 conf inactive | EBI2 agonist inactive | bGal counter inactive
OCCC1CN(Cc2ccccc2-c2ccco2)CCN1C1CCCC1 (stereo not given)	none
Clc1ccc(-c2cnc(Oc3ccccc3)nc2)cc1	EBI2 block 73 | EBI2 conf inactive | EBI2 agonist inactive | bGal counter inactive
O=C(/C=C/c1ccc(Cl)cc1)N1CCN(c2ccc(Cl)cc2[N+](=O)[O-])CC1	EBI2 block 98 | EBI2 conf 80 | EBI2 agonist inactive | bGal counter inactive
CCNc1c(C(=O)O)ccc2c1C(=O)c1ccccc1C2=O	none
Cc1ccc(NC(=O)C2(C)CCN2Cc2csc3ccccc23)cc1 (stereo not given)	none (no result: APJ ag, APJ antag, CCR6 antagonist)
CCOC(=O)C1=C(O)/C(=C/c2ccc(-c3ccccc3C(=O)O)o2)SC1=Nc1ccc(C)cc1	none (no result: APJ ag, APJ antag)
COc1ccc(S(=O)(=O)N2CCN(C(=O)COc3ccccc3)CC2)cc1	none
Cc1sc(NC(=O)c2ccco2)c(CN2CCN(c3ccccc3)CC2)c1C	EBI2 block 40 | EBI2 conf inactive | EBI2 agonist inactive | bGal counter inactive
CCC(c1nnnn1-c1c(C)cccc1C)N1CCN(C/C=C/c2ccccc2)CC1 (stereo not given)	EBI2 block 58.2 (no result: APJ ag, APJ antag, CCR6 antagonist) | EBI2 conf inactive | EBI2 agonist inactive | bGal counter inactive
CC1(c2cccs2)CC(c2cccs2)=C(C#N)C(=O)N1 (stereo not given)	EBI2 block 85 | EBI2 conf 64 | EBI2 agonist inactive | bGal counter inactive
CC(Sc1ccc(S(=O)(=O)N2CCCCC2)cn1)C(N)=O (stereo not given)	none (no result: APJ ag, APJ antag, CCR6 antagonist)
COc1ccc(NC(=O)c2cc(S(=O)(=O)N3CCCCC3)ccc2C)cc1S(=O)(=O)N1CCOCC1	none (no result: APJ ag, APJ antag)
Cc1ccc(C(c2ccc(C)c(C)c2)C(O)C2OC(=O)C(O)C2O)cc1C (stereo not given)	none (no result: APJ ag, APJ antag)
Cc1ccc(-c2cc3nc(-c4ccccc4)cc(NCCCO)n3n2)cc1	EBI2 block 47 (no result: APJ ag, APJ antag, CCR6 antagonist) | EBI2 conf inactive | EBI2 agonist inactive | bGal counter inactive
COc1cc(C=C2C(=O)c3ccccc3C2=O)cc(OC)c1OC	none
Cc1ccc(C(=O)NCCc2nnc3ccc(SCC(=O)N4CCCCC4)nn23)cc1	none
O=C(c1cc2ccccc2o1)N1CCCC1	none
O=C1NC[C@H](CCCCN2CCN(CCC3CCCCC3)C(=O)C2=O)N(CCC2CCCCC2)C1=O	none (no result: APJ ag, APJ antag, CCR6 antagonist)
COc1cccc(NC(=O)Cn2c3ccc(F)cc3c3nc4n(c(=O)c32)CCCS4)c1	EBI2 block 92 | EBI2 conf 72 | EBI2 agonist inactive | bGal counter inactive
CCOc1ccccc1C(=O)NCC(=O)NCC(c1ccco1)N1CCCCC1 (stereo not given)	none
COc1ccccc1N(CC(=O)NCCSc1ccccc1)S(C)(=O)=O	none
COc1ccc(-c2ccc(CN3C(C(C)C)C(=O)N(Cc4cn(CC5CCCCC5)nn4)CCS3(=O)=O)cc2)cc1OC (stereo not given)	EBI2 block 44 (no result: APJ ag, APJ antag, CCR6 antagonist) | EBI2 conf inactive | EBI2 agonist inactive | bGal counter inactive
